{"source": "PubChem BioAssay AID651560", "about": "(Sanford-Burnham Center for Chemical Genomics, 2012)", "note": "Screen size: about 360,000 compounds; about 820 (0.23%) were called active. The entries come from a sample that favours actives as a whole. Unmarked numbers belong to inactive results.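 The calls were made as follows: active = compounds that cut the enzyme signal by at least half of the control window in the single-dose screen; inactive = the rest.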", "data": [{"molecular_target": "Low molecular weight phosphotyrosine protein phosphatase (Homo sapiens) (UniProt P24666)", "sequence (P24666 whole entry, looked up)": "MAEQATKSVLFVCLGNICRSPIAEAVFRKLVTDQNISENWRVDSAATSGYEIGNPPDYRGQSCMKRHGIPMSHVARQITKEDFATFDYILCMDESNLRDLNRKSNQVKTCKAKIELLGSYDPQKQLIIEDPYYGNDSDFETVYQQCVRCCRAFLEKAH", "assay": "LMPTP phosphatase inhibitors, primary screen, biochemical, fluorescence intensity, uHTS (AID 651560);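 also: plate controls were DMSO wells with enzyme plus substrate for no effect and substrate without enzyme for full effect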", "settings": "recombinant LMPTP-A, OMFP fluorogenic substrate, at 20 µM, active compounds read high", "how_it_was_run": "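Material: LMPTP-A; amount: 0.625 nM enzyme; doses: single 20 µM dose; times: reaction 50 min, room temperature, dark; technique: fluorescence intensity of OMFP turnover product; benchmarks: no-enzyme and uninhibited controls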", "values": [{"smiles": "O=C(Nc1cccc(Cl)c1)C1CCCN(c2cnccn2)C1", "note": "(configuration not stated)", "inhibition": "-0.511%"}, {"smiles": "Cc1ccc(Cc2c(-c3ccc(Cl)cc3)nc3c4ccccc4ccn23)cc1", "inhibition": "6.26%"}, {"smiles": "CCOC(=O)Cc1cc(=O)[nH]c(/N=C(\\N)Nc2ccc(OC)cc2)n1", "inhibition": "-0.31%"}, {"smiles": "Cn1c2ccccc2c(=O)c2c(=O)n(Cc3ccco3)c(COc3ccccc3)nc21", "inhibition": "69% (active)"}, {"smiles": "O=C(NN=Cc1ccccc1O)NN=Cc1ccccc1O", "inhibition": "61.8% (active)"}, {"smiles": "CC(OC(=O)c1c(F)cccc1F)C(=O)NCCC1=CCCCC1", "note": "(configuration not stated)", "inhibition": "0.59%"}, {"smiles": "O=C(c1ccccc1)c1ccc2nc(N3CCCCC3)c3nncn3c2c1", "inhibition": "2.58%"}, {"smiles": "COc1cc(Cl)c(C)cc1NC(=O)[C@@H]1CCCN1C(=O)c1cccs1", "inhibition": "-1.01%"}, {"smiles": "CCOc1ccc(OCC)c(NC(=O)CSc2nnc(Cn3cnc4ccccc43)n2C)c1", "inhibition": "-0.816%"}, {"smiles": "O=C(Nc1ccc(C2CC2(Cl)Cl)cc1)c1cccc([N+](=O)[O-])c1", "note": "(configuration not stated)", "inhibition": "2.23%"}, {"smiles": "NNC(=O)c1cccc(COCC(F)(F)C(F)F)c1", "inhibition": "-2.64%"}, {"smiles": "O=C(Nc1cc(S(=O)(=O)N2CCOCC2)ccc1N1CCOCC1)c1c(F)cccc1Cl", "inhibition": "-0.613%"}, {"smiles": "Cn1c(=O)cc(OCC(=O)N2CCN(c3ccccc3F)CC2)c2ccccc21", "inhibition": "-0.233%"}, {"smiles": "Cc1ccc(S(=O)(=O)CCC(=O)OCC(=O)N(C)C2CCS(=O)(=O)C2)cc1", "note": "(configuration not stated)", "inhibition": "-1.13%"}, {"smiles": "O=C(COC(=O)C1CC2CCCC(C1)C2=O)NC(=O)c1ccccc1", "note": "(configuration not stated)", "inhibition": "-0.507%"}, {"smiles": "COC(=O)c1ccc(C23CC4(C2)[C@H](CN(Cc2cccnc2)[C@@H]4c2ccccc2)C3c2ccc(Cl)nc2)cc1", "note": "(some centres not stated)", "inhibition": "8.71%"}, {"smiles": "CCOc1ccc(-c2nc(N)ncc2-c2ccccc2OC)c(O)c1", "inhibition": "53.5% (active)"}, {"smiles": "Cc1ccc(O/C=C2\\OC(=O)c3ccccc32)cc1", "inhibition": "-1.45%"}, {"smiles": "CC(C)(C)S(=O)(=O)c1ccccc1-c1noc(-c2ccccc2)c1C(N)=O", "inhibition": "-0.802%"}, {"smiles": "COC(=O)c1c(NC(=O)CN(c2ccc(C)c(C)c2)S(C)(=O)=O)sc2c1CCCC2", "inhibition": "1.37%"}, {"smiles": "CCN(c1ccccc1)S(=O)(=O)c1cc2c(cc1C)n(C)c(=O)c(=O)n2C", "inhibition": "0.0122%"}, {"smiles": "C[C@H](CO)N1C[C@H](C)[C@H](CN(C)C(=O)Nc2ccc3c(c2)OCO3)Oc2ncc(Br)cc2C1=O", "inhibition": "-2.87%"}, {"smiles": "COc1ccc(C(O)c2nc(-c3ccc4c(c3)OCO4)cs2)cc1", "note": "(configuration not stated)", "inhibition": "0.808%"}, {"smiles": "Cc1c(CCC(=O)O)c(=O)oc2c(C)c(OCc3ccccc3Cl)ccc12", "inhibition": "86.6% (active)"}, {"smiles": "O=c1c2ccccc2nnn1CSc1nc2sc3c(c2c(=O)n1CC1CCCO1)CCC3", "note": "(configuration not stated)", "inhibition": "4.21%"}, {"smiles": "CCCNS(=O)(=O)c1ccc(CCC(=O)NCc2cccnc2)cc1", "inhibition": "-0.651%"}, {"smiles": "CCOP(=O)(OCC)C(Nc1cccc(C)c1)c1ccc(F)cc1", "note": "(configuration not stated)", "inhibition": "0.494%"}, {"smiles": "O=S(=O)(c1ccc(Cl)cc1)N1CCCN(c2ccc(C(F)(F)F)cn2)CC1", "inhibition": "2.43%"}, {"smiles": "O=C(NCc1ccc2c(c1)OCO2)c1c(O)nc2sccn2c1=O", "inhibition": "53.5% (active)"}, {"smiles": "CCOC(=O)C1(CC2CCCCO2)CCN(Cc2nc(-c3cccs3)oc2C)CC1", "note": "(configuration not stated)", "inhibition": "0.186%"}, {"smiles": "CN1CCN(Cc2c(C(=O)N3CCc4ccccc4C3)nc3ccc(Cl)cn23)CC1", "inhibition": "-1.43%"}, {"smiles": "CCCc1c(C)nc2scc(-c3ccc(Cl)cc3)n2c1=O", "inhibition": "-0.6%"}, {"smiles": "CC(=O)Nc1ccc(CNc2nc(NCCN(C)C)nc3cc(-c4ccccc4)sc23)cc1", "inhibition": "1.9%"}, {"smiles": "Cc1csc(NC(=O)CSc2nnc(-c3cccnc3)o2)n1", "inhibition": "-0.391%"}, {"smiles": "O=C(O)c1ccccc1OCc1ccccc1Cl", "inhibition": "-0.307%"}, {"smiles": "O=c1ccc2cc(S(=O)(=O)N3CCN(c4ccccc4)CC3)ccc2o1", "inhibition": "-2.32%"}, {"smiles": "C#CCN(N(C)c1ncc(C(F)(F)F)cc1Cl)S(=O)(=O)c1ccc2ccccc2c1", "inhibition": "5.44%"}, {"smiles": "N#CCSc1nn(-c2ccc(F)cc2)c(=S)s1", "inhibition": "-0.858%"}, {"smiles": "CCN(c1ccc2c(c1)OCO2)S(=O)(=O)c1cc(Br)cc2c1N(C(=O)C1CC1)CC2", "inhibition": "3.91%"}, {"smiles": "COc1cccc(C(O)c2nc(-c3ccc(C)c(C)c3)cs2)c1", "note": "(configuration not stated)", "inhibition": "3.13%"}, {"smiles": "O=C(COC(=O)C1CCCCC1)Nc1ccc([N+](=O)[O-])cc1", "inhibition": "0.534%"}, {"smiles": "COCCCNC(=O)C1CC(=O)N(CCc2ccccc2)C1", "note": "(configuration not stated)", "inhibition": "-0.151%"}, {"smiles": "O=C(Nc1ccncc1)c1cc(-c2ccccn2)nc2ccc(Br)cc12", "inhibition": "51.5% (active)"}, {"smiles": "O=C(Cn1c(=O)n(Cc2ccco2)c(=O)c2ccccc21)NCC1CCCO1", "note": "(configuration not stated)", "inhibition": "-0.056%"}, {"smiles": "Cc1c(Nc2nc3ccccc3nc2NS(=O)(=O)c2cccs2)c(=O)n(-c2ccccc2)n1C", "inhibition": "-0.947%"}, {"smiles": "CCOc1ccc(N(CC(=O)NC2CCCCCC2)S(=O)(=O)c2c(C)[nH]c(=O)[nH]c2=O)cc1", "inhibition": "-1.41%"}, {"smiles": "O=C(COc1ccc([N+](=O)[O-])cc1)Nc1cccc(C(=O)Nc2ccccc2C(=O)O)c1", "inhibition": "0.459%"}, {"smiles": "O=S(=O)(c1ccc(F)cc1)N1CCN(C(=S)NCc2ccco2)CC1", "inhibition": "0.0562%"}, {"smiles": "COc1ccc(OC)c(Nc2nc(-c3ccc(O)c(O)c3)cs2)c1", "inhibition": "62.5% (active)"}, {"smiles": "CC1(C)CC(=O)C2=C(C1)N=C1SCCC(=O)N1C2c1ccc(C(F)(F)F)cc1", "note": "(configuration not stated)", "inhibition": "0.279%"}, {"smiles": "C/C(=N\\Nc1nc2ccccc2[nH]1)c1cccs1", "inhibition": "1.27%"}, {"smiles": "CN(C)c1cccc(C(=O)N2CCC(n3nccc3NC(=O)C3CCOC3)CC2)c1", "note": "(configuration not stated)", "inhibition": "-1.94%"}]}]}
